Measurements collected from several papers.
Target: Serine/threonine-protein kinase PAK 5 (PAK5, Homo sapiens, UniProt Q9P286)

COc1ccnn2ncc(-c3ccnc(N(C)C)n3)c12  remaining binding (binding; 1 µM): 94%
CC1=C(C#N)C(c2ccc3c(c2)c(NC(=O)c2ccccc2C)nn3C)C(C#N)=C(C)N1  remaining binding (cell-free assay; competition with immobilised ligand; 1 µM): 100%
N[C@H]1CCN(c2nccc(-c3cnn4ncccc34)n2)C1  remaining binding (binding; 1 µM): 100%
O=C(NCCCN1CCOCC1)c1ccc(Nc2ncc(Cl)c(-c3ccc(Cl)s3)n2)cc1  remaining binding (binding; competition with immobilised ligand; 1 µM): 73%
CN(c1nccc(-c2cnn3ncccc23)n1)C1CC1  remaining binding (binding; 1 µM): 100%
CO[C@H]1CC[C@H](CNc2ccc(S(=O)(=O)NC(=O)c3ccc(N4CCN(CC5=C(c6ccc(Cl)cc6)CC(C)(C)CC5)CC4)cc3Oc3cnc4[nH]ccc4c3)cc2[N+](=O)[O-])CC1  remaining binding (cell-free assay; competition with immobilised ligand; 1 µM): 99%
O=C(NCCCN1CCOCC1)c1ccc(Nc2nccc(-c3cc4ccccc4s3)n2)cc1  remaining binding (binding; competition with immobilised ligand; 1 µM): 81%
CC1CCCN1c1nccc(-c2cnn3ncccc23)n1 (centres unmarked)  remaining binding (binding; 1 µM): 70%
CN(C)CC#Cc1ccc(OCCCc2sc(N3CCc4cccc(C(=O)Nc5nc6ccccc6s5)c4C3)nc2C(=O)O)c(F)c1  remaining binding (cell-free assay; competition with immobilised ligand; 1 µM): 91%
O=C(Nc1c[nH]nc1C(=O)NC1CCNCC1)c1cc(F)cc(F)c1  remaining binding (binding; competition with immobilised ligand; 1 µM): 100%
CN(C)c1ncc(F)c(-c2cnn3ncccc23)n1  remaining binding (binding; 1 µM): 76%
Nc1ncc2c(n1)-c1c([nH]c3ccc(C#CC4CC4)cc13)CCCC2  remaining binding (binding; competition with immobilised ligand; 1 µM): 97%
F[C@@H]1CCN(c2nccc(-c3cnn4ncccc34)n2)C1  remaining binding (binding; 1 µM): 100%
C[C@@]1(Cc2ccc(C#N)cc2)C(=O)N(c2cc(Cl)cc(Cl)c2)c2ncc(C(=O)NC3(c4nc(C5CCC5)no4)CC3)n21  remaining binding (cell-free assay; competition with immobilised ligand; 1 µM): 100%
COc1cnc(Nc2cccc(S(N)(=O)=O)c2)nc1N1CCN(c2ccccc2)C(=O)C1  remaining binding (binding; competition with immobilised ligand; 1 µM): 82%
O=C(NCCCC1CCCCC1)c1ccc(CNC(=O)c2cnn(-c3ccccc3)c2C(F)(F)F)cc1  remaining binding (cell-free assay; competition with immobilised ligand; 0.1 µM): 100%
O=C(c1ccc(Nc2ncc(Cl)c(-c3ccc(Cl)s3)n2)cc1)N1CCC(N2CCCC2)CC1  remaining binding (binding; competition with immobilised ligand; 1 µM): 58%
COc1ncc2cc3ccccc3nc2c1C#N  remaining binding (cell-free assay; competition with immobilised ligand; 5 µM): 100%
CNCc1ccccc1-c1csc([C@H](C)Nc2nc(C)nc3cc(OC)c(OC)cc23)c1  remaining binding (cell-free assay; competition with immobilised ligand; 1 µM): 100%
c1cncc(-c2cccc(Nc3nccc(NC4CCCCC4)n3)c2)c1  remaining binding (binding; competition with immobilised ligand; 10 µM): 76%
